ChEMBL document CHEMBL5674880 (PLoS One, 2018)

Key:
Format in all cases: functional, cell-based
[1] = system: 5637; test: Antiproliferative activity against human 5637 cells after 10 days; conditions: Homo sapiens, 5637, 240 h
In short: (§1)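 Tested as part of a 240-line cancer cell panel (Eurofins Oncopanel); all lines were mycoplasma-negative and STR-verified. Cells were exposed to a compound concentration series in 2D culture for 10 days. The highest concentration was 10 μM or 25 μM, depending on the inhibitor. Antiproliferative IC50 was derived from the mean of three biological replicates.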

[2] = system: A549; test: Antiproliferative activity against human A549 cells after 10 days; conditions: A549, 240 h; in short: as §1
[3] = system: AN3-CA; test: Antiproliferative activity against human AN3-CA cells after 10 days; conditions: 240 h; in short: as §1
[4] = Antiproliferative activity against human SK-N-BE(2)-C cells after 10 days; conditions: 240 h
[5] = system: BT-20; test: Antiproliferative activity against human BT-20 cells after 10 days; conditions: BT-20, 240 h; in short: as §1
[6] = system: BT-474; test: Antiproliferative activity against human BT-474 cells after 10 days; conditions: BT-474, 240 h; in short: as §1
[7] = system: BV-173; test: Antiproliferative activity against human BV-173 cells after 10 days; conditions: BV-173, 240 h; in short: as §1
[8] = Antiproliferative activity against human C4-1 cells after 10 days; conditions: C4-1, 240 h; in short: as §1
[9] = system: Calu-6; test: Antiproliferative activity against human Calu-6 cells after 10 days; conditions: Calu-6, 240 h
In short: (§2)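 10-day 2D proliferation screen of a broad cancer cell panel (about 240 lines, Eurofins Oncopanel). All lines were mycoplasma negative and STR verified. Compounds were dosed up to a top concentration of 10 μM or 25 μM, depending on the inhibitor. Anti-proliferative IC50 values are the average of three biological replicates.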

[10] = system: ChaGo-K-1; test: Antiproliferative activity against human ChaGo-K-1 cells after 10 days; conditions: ChaGo-K-1, 240 h; in short: as §2
[11] = system: CHP-212; test: Antiproliferative activity against human CHP-212 cells after 10 days; conditions: CHP-212, 240 h; in short: as §1
[12] = system: COR-L23; test: Antiproliferative activity against human COR-L23 cells after 10 days; conditions: COR-L23, 240 h; in short: as §2
[13] = system: D283 Med; test: Antiproliferative activity against human D283 Med cells after 10 days; conditions: 240 h; in short: as §2
[14] = system: Daoy; test: Antiproliferative activity against human Daoy cells after 10 days; conditions: 240 h; in short: as §2
[15] = system: Daudi; test: Antiproliferative activity against human Daudi cells after 10 days; conditions: 240 h; in short: as §2
[16] = system: DLD-1; test: Antiproliferative activity against human DLD-1 cells after 10 days; conditions: DLD-1, 240 h; in short: as §2
[17] = system: EB-3; test: Antiproliferative activity against human EB-3 cells after 10 days; conditions: EB-3, 240 h; in short: as §2
[18] = system: EFM-19; test: Antiproliferative activity against human EFM-19 cells after 10 days; conditions: EFM-19, 240 h; in short: as §2
[19] = system: HCT-8; test: Antiproliferative activity against human HCT-8 cells after 10 days; conditions: HCT-8, 240 h; in short: as §2
[20] = system: HepG2; test: Antiproliferative activity against human HepG2 cells after 10 days; conditions: HepG2, 240 h; in short: as §2
[21] = system: HPAF-II; test: Antiproliferative activity against human HPAF-II cells after 10 days; conditions: 240 h; in short: as §2
[22] = system: Hs 766; test: Antiproliferative activity against human Hs766T cells after 10 days; conditions: Hs 766, 240 h; in short: as §2
[23] = system: HuP-T4; test: Antiproliferative activity against human HuP-T4 cells after 10 days; conditions: HuP-T4, 240 h
In short: (§3)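 Broad cancer cell line panel (Eurofins Oncopanel, about 240 lines; mycoplasma negative, STR verified) grown in 2D culture and exposed to compound in a 10-day proliferation assay. The top concentration was 10 μM for the SMYD2 inhibitor series and 25 μM for the SMYD3 inhibitor. The proliferative IC50 is taken from concentration-response data, each value the mean of three biological replicates.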

[24] = system: J-RT3-T3-5; test: Antiproliferative activity against human J-RT3-T3-5 cells after 10 days; conditions: J-RT3-T3-5, 240 h; in short: as §3
[25] = system: K562; test: Antiproliferative activity against human K562 cells after 10 days; conditions: K562, 240 h; in short: as §3
[26] = Antiproliferative activity against human KPL-1 cells after 10 days; conditions: KPL-1, 240 h; in short: as §3
[27] = system: LNCaP; test: Antiproliferative activity against human LNCaP cells after 10 days; conditions: 240 h; in short: as §3
[28] = system: LS174T; test: Antiproliferative activity against human LS174T cells after 10 days; conditions: 240 h; in short: as §3
[29] = system: MDA-MB-453; test: Antiproliferative activity against human MDA-MB-453 cells after 10 days; conditions: MDA-MB-453, 240 h
In short: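 Cell lines run in the Eurofins Oncopanel broad cancer panel, all mycoplasma-negative and STR-verified. Cells were exposed to a compound concentration series in a 10-day proliferation assay, and an anti-proliferative IC50 was derived. Values are the mean of three biological replicates.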

[30] = system: MOLT-16; test: Antiproliferative activity against human MOLT-16 cells after 10 days; conditions: MOLT-16, 240 h; in short: as §3
[31] = system: NCI-H441; test: Antiproliferative activity against human NCI-H441 cells after 10 days; conditions: NCI-H441, 240 h; in short: as §3
[32] = system: NCI-H596; test: Antiproliferative activity against human NCI-H596 cells after 10 days; conditions: NCI-H596, 240 h; in short: as §3
[33] = system: NCI-H69; test: Antiproliferative activity against human NCI-H69 cells after 10 days; conditions: NCI-H69, 240 h; in short: as §3
[34] = system: NCI-H747; test: Antiproliferative activity against human NCI-H747 cells after 10 days; conditions: NCI-H747, 240 h; in short: as §3
[35] = system: OE33; test: Antiproliferative activity against human OE33 cells after 10 days; conditions: OE33, 240 h; in short: as §3
[36] = system: OVCAR-3; test: Antiproliferative activity against human OVCAR-3 cells after 10 days; conditions: OVCAR-3, 240 h; in short: as §3
[37] = Antiproliferative activity against human RKOAS451 cells after 10 days; conditions: RKOAS451, 240 h; in short: as §3
[38] = system: RL95-2; test: Antiproliferative activity against human RL95-2 cells after 10 days; conditions: RL95-2, 240 h
[39] = system: SK-BR-3; test: Antiproliferative activity against human SK-BR-3 cells after 10 days; conditions: SK-BR-3, 240 h
[40] = system: SK-N-FI; test: Antiproliferative activity against human SK-N-FI cells after 10 days; conditions: 240 h
[41] = system: SNU-423; test: Antiproliferative activity against human SNU-423 cells after 10 days; conditions: SNU-423, 240 h
[42] = system: SU.86.86; test: Antiproliferative activity against human SU-86-86 cells after 10 days; conditions: SU.86.86, 240 h
[43] = system: SW48; test: Antiproliferative activity against human SW48 cells after 10 days; conditions: SW48, 240 h
[44] = system: SW 954; test: Antiproliferative activity against human SW 954 cells after 10 days; conditions: SW 954, 240 h
[45] = system: T47D; test: Antiproliferative activity against human T47D cells after 10 days; conditions: 240 h
[46] = system: TCC-SUP; test: Antiproliferative activity against human TCC-SUP cells after 10 days; conditions: 240 h
[47] = Antiproliferative activity against human TE 381.T cells after 10 days; conditions: 240 h
[48] = system: U138-MG; test: Antiproliferative activity against human U138-MG cells after 10 days; conditions: 240 h
[49] = system: U-266; test: Antiproliferative activity against human U266B1 cells after 10 days; conditions: U-266, 240 h

Cc1cn(CCN2CCN(c3ccccc3-c3cc(C#N)cc(C(=O)NCCCN4CCCC4)c3)CC2)c2ccccc12
IC50 [1]: 6.75 µM
IC50 [2]: 3.39 µM
IC50 [3]: 2420 nM
IC50 [4]: 3.31 µM
IC50 [5]: 3.35 µM
IC50 [6]: 2940 nM
IC50 [7]: 1330 nM
IC50 [8]: 2060 nM
IC50 [9]: 3.68 µM
IC50 [10]: 1230 nM
IC50 [11]: 2100 nM
IC50 [12]: 2210 nM
IC50 [13]: 2510 nM
IC50 [14]: 3.67 µM
IC50 [15]: 857 nM
IC50 [16]: 3.4 µM
IC50 [17]: 329 nM
IC50 [18]: 2680 nM
IC50 [19]: 2520 nM
IC50 [20]: 2350 nM
IC50 [21]: 1600 nM
IC50 [22]: 2750 nM
IC50 [23]: 3.48 µM
IC50 [24]: 1180 nM
IC50 [25]: 3.21 µM
IC50 [26]: 3.43 µM
IC50 [27]: 3.44 µM
IC50 [28]: 1470 nM
IC50 [29]: 1500 nM
IC50 [30]: 1110 nM
IC50 [31]: 5.63 µM
IC50 [32]: 2950 nM
IC50 [33]: 2740 nM
IC50 [34]: 2320 nM
IC50 [35]: 2000 nM
IC50 [36]: 3.95 µM
IC50 [37]: 1110 nM
IC50 [38]: 1290 nM
IC50 [39]: 1170 nM
IC50 [40]: 6.03 µM
IC50 [41]: 1110 nM
IC50 [42]: 3.55 µM
IC50 [43]: 1350 nM
IC50 [44]: 4.07 µM
IC50 [45]: 2220 nM
IC50 [46]: 2260 nM
IC50 [47]: 1990 nM
IC50 [48]: 4.54 µM
IC50 [49]: 1260 nM

O=C(NC1CN(Cc2cnn(Cc3ccccc3)c2)C1)c1cn(C2CC2)nn1
IC50 [1]: > 10 µM
IC50 [2]: > 10 µM
IC50 [3]: > 10000 nM
IC50 [4]: > 10 µM
IC50 [5]: > 10 µM
IC50 [6]: > 10000 nM
IC50 [7]: > 10000 nM
IC50 [8]: > 10000 nM
IC50 [9]: > 10 µM
IC50 [10]: > 10000 nM
IC50 [11]: > 10000 nM
IC50 [12]: > 10000 nM
IC50 [13]: > 10000 nM
IC50 [14]: > 10 µM
IC50 [15]: > 10000 nM
IC50 [16]: > 10 µM
IC50 [17]: > 10000 nM
IC50 [18]: > 10000 nM
IC50 [19]: > 10000 nM
IC50 [20]: > 10000 nM
IC50 [21]: > 10000 nM
IC50 [22]: > 10000 nM
IC50 [23]: > 10 µM
IC50 [24]: 3 nM
IC50 [25]: > 10 µM
IC50 [26]: > 10 µM
IC50 [27]: > 10 µM
IC50 [28]: > 10000 nM
IC50 [29]: > 10000 nM
IC50 [30]: > 10000 nM
IC50 [31]: > 10 µM
IC50 [32]: > 10000 nM
IC50 [33]: > 10000 nM
IC50 [34]: > 10000 nM
IC50 [35]: > 10000 nM
IC50 [36]: > 10 µM
IC50 [37]: > 10000 nM
IC50 [38]: > 10000 nM
IC50 [39]: > 10000 nM
IC50 [40]: > 10 µM
IC50 [41]: > 10000 nM
IC50 [42]: > 10 µM
IC50 [43]: > 10000 nM
IC50 [44]: > 10 µM
IC50 [45]: > 10000 nM
IC50 [46]: > 10000 nM
IC50 [47]: > 10000 nM
IC50 [48]: > 10 µM
IC50 [49]: > 10000 nM
